By AUC is commonly meant concentration integrated over time. The Cmax is the highest concentration seen after dosing. As usually defined, the Ki is a measure of affinity in units of concentration, obtained from inhibition or displacement. The low end stands for a stronger hold on the target, the high end for a looser hold on the target. In general, AUC(0-inf) refers to the area under the concentration-time curve extrapolated to infinity. As usually defined, the Tmax is the time at which the peak concentration occurs. The AUC(0-t) is the area under the concentration-time curve up to a stated or last time point. Read a low AUC(0-t) as low exposure. As a reminder, the bioavailability is the share of a dose that reaches the circulation, judged against a reference dose that is usually intravenous. Read a low bioavailability as poor availability.

Series [1] relates to Rattus norvegicus. Nature of the series: AUC (0 to infinity) in Sprague-Dawley rat assessed as AUC of ([7-(2,6-Dichloro-phenyl)-5-methyl-benzo[1,2,4]triazin-3-yl]-[4-(2-pyrrolidin-1-yl-ethoxy)-phenyl]-amine) at 5 mg/kg, iv. The series is classed as ADME, organism-based, Plasma. Details: time infinity, dose 5 mg/kg, route intravenous. As to conditions: in vivo.
Series [2] concerns Rattus norvegicus. Put plainly: AUC (0 to infinity) in Sprague-Dawley rat assessed as AUC of ([7-(2,6-Dichloro-phenyl)-5-methyl-benzo[1,2,4]triazin-3-yl]-[4-(2-pyrrolidin-1-yl-ethoxy)-phenyl]-amine) at 5 mg/kg, ip. The series is classed as ADME, organism-based, Plasma. Also noted: time infinity, dose 5 mg/kg, route intraperitoneal. The following applies: in vivo.
Series [3] is described as follows: Cmax in BALB/c mouse at 25 mg/kg, po. The series is classed as ADME, organism-based. Also noted: dose 25 mg/kg, route oral. As to conditions: in vivo. An outline of the steps:
(§1)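 Male BALB/c mice (~25 g); fasted overnight for single p.o. dosing, not fasted for i.v. or i.p. dosing. Composite blood sampling, n=3 per time point: 5, 15, 30 min, 1, 3, 6, 24, 48 hr after i.v. dose; 0.5, 1, 3, 5, 8, 24, 30, 48 hr after p.o. or i.p. dose. Heparinized plasma, both parent and N-oxide measured by LC/MS/MS (MRM 494.2/98.1 and 510.2/98.1); non-compartmental analysis, AUC by linear trapezoidal rule.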

Series [4] can be described thus: Cmax in Sprague-Dawley rat at 25 mg/kg, po. The format is ADME, organism-based. Details: dose 25 mg/kg, route oral. As to conditions: in vivo.
Series [5] relates to Mus musculus. Nature of the series: Maximal plasma concentration of TG100435 in BALB/C mice after 25 mg/kg oral dose of TG100855. The series is classed as ADME, organism-based. Also noted: dose 25 mg/kg, route oral. As to conditions: in vivo. The method in brief: as §1
The target of series [6] is Tyrosine-protein kinase Lyn (Homo sapiens, UniProt P07948). Nature of the series: Inhibition of Lyn by luminescence based kinase assay.
Series [7] in a line: AUC (0 to infinity) in BALB/c mouse at 40 mg/kg, po. Details: time infinity, dose 40 mg/kg, route oral. The series is classed as ADME, organism-based. As to conditions: plasma. The method in brief:
as §1

Series [8] in a line: AUC (0 to infinity) in Sprague-Dawley rat at 30 mg/kg, po. The series is classed as ADME, organism-based. Details: time infinity, dose 30 mg/kg, route oral. The following applies: plasma.
The nature of series [9]: Tmax in BALB/c mouse at 25 mg/kg, po. The format is ADME, organism-based. Also noted: dose 25 mg/kg, route oral. The following applies: in vivo.
The nature of series [10]: Tmax in Sprague-Dawley rat at 25 mg/kg, po. The series is classed as ADME, organism-based. Details: dose 25 mg/kg, route oral. The following applies: in vivo.
A short description of series [11]: AUC (0 to infinity) in BALB/c mouse at 25 mg/kg, po. The series is classed as ADME, organism-based. The following applies: plasma. Also noted: time infinity, dose 25 mg/kg, route oral. An outline of the steps:
as §1

Series [12] is described as follows: AUC (0 to infinity) in Sprague-Dawley rat at 25 mg/kg, po. The format is ADME, organism-based. Also noted: time infinity, dose 25 mg/kg, route oral. As to conditions: plasma.
Series [13] can be described thus: AUC (0 to last) in BALB/c mouse at 25 mg/kg, po. Also noted: time 0 - last, dose 25 mg/kg, route oral. As to conditions: plasma. The format is ADME, organism-based. The method in brief: as §1
The nature of series [14]: AUC (0 to last) in Sprague-Dawley rat at 25 mg/kg, po. The series is classed as ADME, organism-based. The following applies: plasma. Also noted: time 0 - last, dose 25 mg/kg, route oral.
Series [15] can be described thus: Bioavailability in BALB/c mouse at 25 mg/kg, po. The format is ADME, organism-based. The following applies: in vivo.
Series [16] is described as follows: Bioavailability in Sprague-Dawley rat at 25 mg/kg, po. The series is classed as ADME, organism-based. As to conditions: in vivo.
The subject of series [17] is Mus musculus. Put plainly: Tmax in BALB/c mouse assessed as Tmax of ([7-(2,6-Dichloro-phenyl)-5-methyl-benzo[1,2,4]triazin-3-yl]-[4-(2-pyrrolidin-1-yl-ethoxy)-phenyl]-amine) at 25 mg/kg, po. The following applies: in vivo.
In series [18] the test system is Rattus norvegicus. Put plainly: Tmax in Sprague-Dawley rat assessed as Tmax of ([7-(2,6-Dichloro-phenyl)-5-methyl-benzo[1,2,4]triazin-3-yl]-[4-(2-pyrrolidin-1-yl-ethoxy)-phenyl]-amine) at 25 mg/kg, po. The following applies: in vivo.
The test system of series [19] is Mus musculus. Put plainly: AUC (0 to last) in BALB/c mouse assessed as AUC of ([7-(2,6-Dichloro-phenyl)-5-methyl-benzo[1,2,4]triazin-3-yl]-[4-(2-pyrrolidin-1-yl-ethoxy)-phenyl]-amine) at 25 mg/kg, po. The following applies: in vivo.
Series [20] deals with Mus musculus. Put plainly: AUC (0 to infinity) in BALB/c mouse assessed as AUC of ([7-(2,6-Dichloro-phenyl)-5-methyl-benzo[1,2,4]triazin-3-yl]-[4-(2-pyrrolidin-1-yl-ethoxy)-phenyl]-amine) at 25 mg/kg, po. The following applies: in vivo.
Series [21] has as its system Rattus norvegicus. Put plainly: AUC (0 to last) in Sprague-Dawley rat assessed as AUC of ([7-(2,6-Dichloro-phenyl)-5-methyl-benzo[1,2,4]triazin-3-yl]-[4-(2-pyrrolidin-1-yl-ethoxy)-phenyl]-amine) at 25 mg/kg, po. The following applies: in vivo.
Series [22] concerns Rattus norvegicus. Nature of the series: AUC (0 to infinity) in Sprague-Dawley rat assessed as AUC of ([7-(2,6-Dichloro-phenyl)-5-methyl-benzo[1,2,4]triazin-3-yl]-[4-(2-pyrrolidin-1-yl-ethoxy)-phenyl]-amine) at 25 mg/kg, po. As to conditions: in vivo.
In series [23] the test system is Mus musculus. Nature of the series: Bioavailability in BALB/c mouse assessed as bioavailability of ([7-(2,6-Dichloro-phenyl)-5-methyl-benzo[1,2,4]triazin-3-yl]-[4-(2-pyrrolidin-1-yl-ethoxy)-phenyl]-amine) at 25 mg/kg, po. As to conditions: in vivo.
The subject of series [24] is Rattus norvegicus. Put plainly: Bioavailability in Sprague-Dawley rat assessed as bioavailability of ([7-(2,6-Dichloro-phenyl)-5-methyl-benzo[1,2,4]triazin-3-yl]-[4-(2-pyrrolidin-1-yl-ethoxy)-phenyl]-amine) at 25 mg/kg, po. As to conditions: in vivo.

The structures appear in SMILES notation.

Tyrosine-protein kinase Lyn, sequence (P07948 whole entry): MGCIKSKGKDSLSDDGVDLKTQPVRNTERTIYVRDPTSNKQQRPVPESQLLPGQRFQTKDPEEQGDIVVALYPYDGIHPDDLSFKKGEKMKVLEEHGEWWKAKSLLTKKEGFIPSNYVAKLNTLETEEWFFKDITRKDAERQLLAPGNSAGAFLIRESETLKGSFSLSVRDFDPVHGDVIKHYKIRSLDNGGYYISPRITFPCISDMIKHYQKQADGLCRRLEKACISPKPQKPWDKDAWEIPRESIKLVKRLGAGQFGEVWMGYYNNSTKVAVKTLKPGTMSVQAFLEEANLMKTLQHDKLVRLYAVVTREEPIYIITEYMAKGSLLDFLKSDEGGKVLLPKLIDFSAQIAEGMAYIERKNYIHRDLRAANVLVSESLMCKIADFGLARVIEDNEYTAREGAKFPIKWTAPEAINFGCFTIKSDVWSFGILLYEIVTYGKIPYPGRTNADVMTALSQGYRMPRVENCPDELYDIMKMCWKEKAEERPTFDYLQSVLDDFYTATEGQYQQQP

With `Cc1cc(-c2c(Cl)cccc2Cl)cc2nnc(Nc3ccc(OCC[N+]4([O-])CCCC4)cc3)nc12`, the AUC in [1] amounted to 539 ng·h/mL; in [2], 498 ng·h/mL; in [19], 1740 ng·h/mL; in series [20], 1760 ng·h/mL; in series [21] it was 881 ng·h/mL; in [22] it was 906 ng·h/mL. The Cmax in [3] was 171 ng/mL; in [4] it was 160 ng/mL; in series [5] it was 113 ng/mL. The compound also registered a Ki in [6] of 4.19 nM. The AUC(0-inf) in series [7] is 13400 ng·h/mL; in series [8], 9310 ng·h/mL; in [11] it was 939 ng·h/mL; in series [12] it was 470 ng·h/mL. Besides, the Tmax was found to be 1 h in series [9], 3.5 h in series [10], 7 h in series [17] and 4 h in series [18]. Also, the AUC(0-t) was 912 ng·h/mL in series [13] and 467 ng·h/mL in series [14]. The bioavailability worked out at 3.5% in series [15] and 1.6% in [16]. Moreover, the results for the F in series [23] and in series [24] were 6.8% and 3.1%, respectively.

(Values after ChEMBL document CHEMBL1147085, “Metabolism and pharmacokinetics of a novel Src kinase inhibitor TG100435 ([7-(2,6-dichloro-phenyl)-5-methyl-benzo[1,2,4]triazin-3-yl]-[4-(2-pyrrolidin-1-yl-ethoxy)-phenyl]-amine) and its active N-oxide metabolite TG100855 …” (Drug Metab Dispos, 2007).)
